Data: ChEMBL document CHEMBL1764975, “A new DNA gyrase inhibitor subclass of the cyclothialidine family based on a bicyclic dilactam-lactone scaffold. Synthesis and antibacterial properties” (J Med Chem, 2011)
≈ marks a conversion by molar mass, not a printed value.

Tests used:
Staphylococcus aureus [1] = assay: Antimicrobial activity against Staphylococcus aureus Smith after 18 hrs by agar dilution method; assay type: functional
Summary of the method: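 Agar dilution on Mueller-Hinton medium, inoculum 10⁴ CFU/spot; MIC is the minimum inhibitory concentration against the named strain.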

Escherichia coli = assay: Inhibition of Escherichia coli DNA gyrase A2B2 complex after 30 mins by supercoiling assay
Staphylococcus aureus [2] = assay: Antimicrobial activity against Staphylococcus aureus Smith infected in iv dosed septicaemia Swiss albino mouse model after 4 days; assay type: functional; conditions: 96 h
Summary of the method: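 Septicaemia model in mice infected with S. aureus Smith, compound given iv. In experiments with 0-1 survivors among 5-10 control mice, ED₅₀ (mg/kg) taken as lowest dose giving 3-5 survivors out of 5 infected mice.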

Staphylococcus aureus [3] = assay: Antimicrobial activity against multidrug-resistant Staphylococcus aureus after 18 hrs by agar dilution method; assay type: functional
Summary of the method: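 Agar dilution on Mueller-Hinton agar, inoculum 10⁴ CFU/spot, against panels of multiresistant clinical strains (S. aureus 11, E. faecalis 16, E. faecium 23). MIC_50/90 in μg/mL taken as the minimum concentration inhibiting at least 50% or 90% of the strains tested.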

Row | Structure (SMILES) | MIC (Staphylococcus aureus [1]) [µg/mL] | MNEC (Escherichia coli) [µg/mL] | ED50 (Staphylococcus aureus [2]) [mg/kg] | MIC50 (Staphylococcus aureus [3]) [µg/mL] | MIC90 (Staphylococcus aureus [3]) [µg/mL]
1 | COc1cc(O)c2c(c1C)C(=O)OCC(=S)NCC(=S)N[C@H](c1nc(C)no1)CSC2 | 0.5 (≈ 1.04 µM) | 0.002 |  |  | 
2 | COc1cc(O)c2c(c1C)C(=O)OC[C@H](CO)CCC(=S)N[C@H](c1nc(C)no1)CSC2 | 0.5 (≈ 1.04 µM) | 0.002 | 12.5 |  | 
3 | COc1cc(O)c2c(c1C)C(=O)OCCCCC(=S)N[C@H](c1nc(CO)no1)CSC2 | 0.25 (≈ 0.535 µM) | 0.001 | 25 |  | 
4 | COc1cc(O)c2c(c1C)C(=O)O[C@H](CO)CCCC(=S)N[C@H](c1nc(CO)no1)CSC2 | 10 (≈ 20.1 µM) | 0.01 |  |  | 
5 | COc1cccc(OC)c1C(=O)N[C@@H]1C(=O)N2[C@@H]1SC(C)(C)[C@@H]2C(=O)O [METHICILLIN] |  |  |  | 256 (≈ 673 µM) | > 256
6 | COc1cc(O)c2c(c1Br)C(=O)OCC(=O)NCC(=O)N[C@H](c1nc(C3CC3)no1)CSC2 | 2 (≈ 3.69 µM) | 0.02 | 6 |  | 
7 | COc1cc(O)c2c(c1Br)C(=O)OCC(=O)NCC(=O)N[C@H](c1nc(CO)no1)CSC2 | 32 (≈ 60.2 µM) | 0.02 |  |  | 
8 | COc1cc(O)c2c(c1Br)C(=O)OCCN(C(=O)C(C)(C)C)CC(=O)N[C@H](c1nc(C)no1)CSC2 | 0.5 (≈ 0.854 µM) | 0.05 | > 12 |  | 
9 | COc1cc(O)c2c(c1C)C(=O)OC[C@@H](CO)CCC(=O)N[C@H](c1nc(C)no1)CSC2 | 64 (≈ 137 µM) | 0.1 |  |  | 
10 | COc1cc(O)c2c(c1C)C(=O)OC[C@H](CO)CCC(=O)N[C@H](c1nc(C)no1)CSC2 | 8 (≈ 17.2 µM) | 0.005 |  |  | 
11 | COc1cc(O)c2c(c1Br)C(=O)OCCN(C(C)=O)CC(=O)N[C@H](c1nc(C)no1)CSC2 | 16 (≈ 29.4 µM) | 0.01 |  |  | 
12 | COc1cc(O)c2c(c1Br)C(=O)O[C@H](c1ccccc1)C(=O)NCC(=S)N[C@H](c1nc(C)no1)CSC2 | 0.5 (≈ 0.823 µM) | 1 | > 25 |  | 
13 | COc1cc(O)c2c(c1C)C(=O)OCC(=S)NCC(=O)N[C@H](c1nc(C)no1)CSC2 | 2 (≈ 4.29 µM) | 0.005 | > 25 |  | 
14 | COc1cc(O)c2c(c1Br)C(=O)OCC(=O)N(C)CC(=O)N[C@H](c1nc(C)no1)CSC2 | 2 (≈ 3.78 µM) | 0.05 | > 12.5 |  | 
15 | COc1cc(O)c2c(c1Br)C(=O)OCCN(S(C)(=O)=O)CC(=O)N[C@H](c1nc(C)no1)CSC2 | 64 (≈ 110 µM) | 0.1 |  |  | 
16 | COc1cc(O)c2c(c1Br)C(=O)OCCNCC(=O)N[C@H](c1nc(C)no1)CSC2.Cl | 1 | 0.01 | 25 |  | 
17 | COc1cc(O)c2c(c1Br)C(=O)OCC(=S)NCC(=S)N[C@H](c1nc(C)no1)CSC2 | 1 (≈ 1.83 µM) | 0.2 |  |  | 
18 | COC(=O)[C@@H]1CSCc2c(O)cc(OC)c(C)c2C(=O)OCCOCC(=S)N1 | 2.37 (≈ 5.52 µM) | 0.1 |  |  | 
19 | COc1cc(O)c2c(c1Br)C(=O)OCC(=O)NCC(=O)N[C@H](c1nc(CNC(C)C)no1)CSC2.Cl | 16 | 0.02 |  |  | 

Row | Structure (SMILES) | MIC (Staphylococcus aureus [1]) [µg/mL] | MNEC (Escherichia coli) [µg/mL] | ED50 (Staphylococcus aureus [2]) [mg/kg] | MIC50 (Staphylococcus aureus [3]) [µg/mL] | MIC90 (Staphylococcus aureus [3]) [µg/mL]
20 | COc1cc(O)c2c(c1Br)C(=O)OCC(=O)NCC(=S)N[C@H](c1nc(CN)no1)CSC2.Cl | 1 | 0.05 | > 12 |  | 
21 | COCc1noc([C@@H]2CSCc3c(O)cc(OC)c(Br)c3C(=O)OCC(=O)NCC(=O)N2)n1 | 8 (≈ 14.7 µM) | 0.05 |  |  | 
22 | COc1cc(O)c2c(c1Br)C(=O)O[C@H](c1ccccc1)C(=O)NCC(=O)N[C@H](c1nc(C)no1)CSC2 | > 64 | 0.2 |  |  | 
23 | COc1cc(O)c2c(c1C)C(=O)OC[C@@H](CO)CCC(=S)N[C@H](c1nc(C)no1)CSC2 | 1 (≈ 2.08 µM) | 0.05 | > 25 |  | 
24 | COc1cc(O)c2c(c1Br)C(=O)OCC(=O)N(C)CC(=S)N[C@H](c1nc(C)no1)CSC2 | 0.5 (≈ 0.917 µM) | 0.05 |  |  | 
25 | COc1cc(O)c2c(c1Br)C(=O)OCCN(C)CC(=O)N[C@H](c1nc(C)no1)CSC2.Cl | 1 | 0.05 | > 25 |  | 
26 | COc1cc(O)c2c(c1Br)C(=O)O[C@H](C)C(=O)NCC(=S)N[C@H](c1nc(C)no1)CSC2 | 0.5 (≈ 0.917 µM) | 0.2 | > 12.5 |  | 
27 | COc1cc(O)c2c(c1Br)C(=O)OCCN(C(=O)C1CC1)CC(=O)N[C@H](c1nc(C)no1)CSC2 | 8 (≈ 14 µM) | 0.1 |  |  | 
28 | COc1cc(O)c2c(c1Cl)C(=O)OCC(=O)NCC(=O)N[C@H](c1nc(C)no1)CSC2 | 8 (≈ 17 µM) | 0.02 | 25 |  | 
29 | COc1cc(O)c2c(c1Br)C(=O)OCCN(C(=O)[C@@H](N)CC(C)C)CC(=O)N[C@H](c1nc(C)no1)CSC2.Cl | 16 | 0.1 |  |  | 
30 | COc1cc(O)c2c(c1Cl)C(=O)OCCCCC(=O)N[C@H](c1nc(C)no1)CSC2 | 0.25 (≈ 0.548 µM) | 0.005 | > 25 |  | 
31 | COc1cc(O)c2c(c1Br)C(=O)OCCCCC(=S)N[C@H](c1nc(CN)no1)CSC2.Cl | 0.5 | 0.05 | 12.5 |  | 
32 | COc1cc(O)c2c(c1Cl)C(=O)OCCCCC(=S)N[C@H](c1nc(C)no1)CSC2 | 0.25 (≈ 0.53 µM) | 0.002 |  |  | 
33 | COC(=O)[C@@H]1CSCc2c(O)cc(OC)c(C)c2C(=O)OCCCC/C(S)=N/1 |  | 0.01 |  |  | 
34 | COc1cc(O)c2c(c1Br)C(=O)OCCN(C(=O)[C@H](C)N)CC(=O)N[C@H](c1nc(C)no1)CSC2.Cl | > 64 | 0.1 |  |  | 
35 | COc1cc(O)c2c(c1C)C(=O)O[C@H](CO)CCCC(=S)N[C@H](c1nc(CN)no1)CSC2 | 32 (≈ 64.4 µM) | 0.005 |  |  | 
36 | COc1cc(O)c2c(c1Br)C(=O)OCC(=O)NCC(=O)N[C@H](c1nc(CN)no1)CSC2.Cl | 32 | 0.1 |  |  | 
37 | COc1cc(O)c2c(c1Br)C(=O)OCCNCC(=S)N[C@H](c1nc(C)no1)CSC2.Cl | 0.5 | 0.1 | > 25 |  | 
38 | COc1cc(O)c2c(c1Br)C(=O)O[C@H](C)C(=O)NCC(=O)N[C@H](c1nc(C)no1)CSC2 | 2 (≈ 3.78 µM) | 0.05 | > 12.5 |  | 
